The source of these data is PubChem BioAssay.

A short description of assay [1]: Her2 expression decrease, cell viability multiplex – SKBR3 breast tumor cells, AlphaScreen, ATP viability, primary screen (AID 461;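 active = Her2 level under about 52% in both replicate screens, with viability over 70% of control, limit read from the data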;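 as to Her2 level: lower value means less Her2 protein in the cells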;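 as to viability: percent of carrier control wells set as 100% viability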). Conditions: SKBR3 Her2 protein level, 18-24 h, measured here: SKBR3 viability, ATP luminescence, at 10 µM. A general note: Bead proximity is the source of the signal in Alpha formats.
For assay [2], the target named is Receptor tyrosine-protein kinase erbB-2 (Homo sapiens) (UniProt P04626). The assay is described as above. The settings on record: 18-24 h, at 10 µM, stronger effect = lower value.
Sequence of Receptor tyrosine-protein kinase erbB-2 (Homo sapiens) (P04626 whole entry, looked up): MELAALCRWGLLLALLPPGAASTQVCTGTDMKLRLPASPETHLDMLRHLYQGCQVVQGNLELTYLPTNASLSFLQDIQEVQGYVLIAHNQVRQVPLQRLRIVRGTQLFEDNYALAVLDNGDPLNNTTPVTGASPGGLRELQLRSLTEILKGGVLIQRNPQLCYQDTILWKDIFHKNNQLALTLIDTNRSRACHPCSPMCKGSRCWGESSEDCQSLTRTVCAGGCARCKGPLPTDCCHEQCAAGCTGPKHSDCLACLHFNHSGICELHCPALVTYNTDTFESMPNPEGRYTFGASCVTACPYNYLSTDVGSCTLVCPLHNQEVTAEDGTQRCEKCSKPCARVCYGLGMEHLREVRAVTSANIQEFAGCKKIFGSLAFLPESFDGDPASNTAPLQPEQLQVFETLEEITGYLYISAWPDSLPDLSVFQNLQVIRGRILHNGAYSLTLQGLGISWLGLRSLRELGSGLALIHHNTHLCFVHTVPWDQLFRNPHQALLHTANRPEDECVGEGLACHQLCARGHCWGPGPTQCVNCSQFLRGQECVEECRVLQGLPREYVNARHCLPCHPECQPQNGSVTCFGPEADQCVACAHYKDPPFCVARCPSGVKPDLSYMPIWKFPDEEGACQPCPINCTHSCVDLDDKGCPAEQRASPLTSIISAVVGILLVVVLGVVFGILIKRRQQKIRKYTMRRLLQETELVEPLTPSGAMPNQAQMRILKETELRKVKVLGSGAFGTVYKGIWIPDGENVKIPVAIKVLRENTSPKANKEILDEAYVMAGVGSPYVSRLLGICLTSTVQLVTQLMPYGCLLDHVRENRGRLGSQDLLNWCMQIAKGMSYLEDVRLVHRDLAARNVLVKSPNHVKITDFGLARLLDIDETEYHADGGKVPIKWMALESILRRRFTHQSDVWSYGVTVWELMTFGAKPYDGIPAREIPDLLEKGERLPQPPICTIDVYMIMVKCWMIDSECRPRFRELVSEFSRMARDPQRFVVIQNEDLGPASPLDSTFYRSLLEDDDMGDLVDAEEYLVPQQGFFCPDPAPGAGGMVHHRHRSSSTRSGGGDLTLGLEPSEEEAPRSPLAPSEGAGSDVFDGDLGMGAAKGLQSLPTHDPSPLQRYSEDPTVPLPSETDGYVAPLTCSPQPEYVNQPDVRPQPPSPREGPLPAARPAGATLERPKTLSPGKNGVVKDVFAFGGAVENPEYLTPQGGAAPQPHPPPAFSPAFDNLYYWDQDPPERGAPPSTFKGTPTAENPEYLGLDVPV
Assay [3] can be described thus: reduced viability of SK-BR-3 breast cancer cells – cell-based, 24 h, human, pilot screen (AID 572;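 active = viability at or below 10% of carrier control in both of two separate runs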;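 also: compound exposure lasted between 18 and 24 h rather than exactly 24 h; 100% = carrier-treated control wells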). Conditions: SK-BR-3 viability, CellTiter-Glo luminescence, at 10 µM, stronger effect = lower value.
The nature of assay [4]: HUVEC growth inhibition – cell-based, human, primary screen (AID 575;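 active = viability at or below 30% in both replicate assays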;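 also: 100% = median of untreated cell wells with 0.1% DMSO on each plate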). Conditions: HUVEC proliferation, CellTiter-Glo luminescence, 72 h; at 10 µM; stronger effect = lower value. In a few lines: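 Assay system: primary human umbilical vein endothelial cells / Buffer or medium: endothelial basal medium with 2% FBS plus growth supplements / Compound dosing: one dose, 10 µM final, 0.1% DMSO / Timing: 72 h treatment at 37 °C / Signal: CTG luminescence / Benchmarks: 32 DMSO-only cell-control wells (high), 32 MePR drug-control wells (low) per plate / Plate: collagen-coated 384-well format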
(In general: Cellular ATP, detected with luciferase, serves as a proxy for viable cell number.)

Assay [5] can be described thus: H69AR cell proliferation blockers – human, duplicate replicates, primary screen (AID 580;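 active = viability at or under a set limit in both replicates, limit being median viability minus 3 SD, cut at about 48% in these data, passing the limit was not always enough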;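 also: 100% = mean luminescence of untreated wells and 0% = no signal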). The settings on record: H69AR lung tumor cells viability, ATP luminescence, 72 h; at 10 µM; stronger effect = lower value.
The nature of assay [6]: MRP1 drug-resistance reversers in H69AR cells – cell-based, doxorubicin co-treatment, pilot screen (AID 601). The settings on record: CellTiter-Glo, 72 h, at 10 µM; for differential viability (reversal): stronger effect = higher value.
A short description of assay [7]: yeast transport mutant growth inhibition pilot in 384-well plates, post-Golgi transport modulator project (AID 636; in the data active = inhibition above about 31%). The settings on record: absorbance 615 nm, about 18 h, stronger effect = higher value.
Assay [8] can be described thus: growth suppression of yeast trafficking mutant, preliminary HTS, modulators of trafficking downstream of Golgi apparatus project, 1536-format plate, OD 615 nm (AID 637; in the data active = inhibition above about 30%). The settings on record: yeast transport mutant growth, absorbance 615 nm, 18 h; stronger effect = higher value.
Where [9] appears, read: H69AR cells + 2 uM doxorubicin, measured here: viability with 2 uM doxorubicin, stronger effect = lower value.
The mark [10] stands for this setting: H69AR cells, compound alone cytotoxicity.

Calls of active or inactive are those of the source.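 The calls were made as follows, unless noted: active = viability loss from added drug above about 55%, and viability with drug at most 40%, in both replicates (limit read from the data, passing the limit was not always enough); inconclusive = both conditions met in only one replicate; inactive = neither replicate meets both conditions.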

The viability is a read-out of living cells in per cent, often relative to untreated cells. Broadly, the inhibition is the drop in the measured response relative to a control, in per cent. With `O=C1NC(Cc2c[nH]c3ccccc23)C(=O)N1CCOc1ccccc1` (stereo not given), the viability in assay [1] was 79.5%; in assay [3], 79.5% (inactive); in assay [4], 73.2% (inactive); in assay [5], 94.4% (inactive); in assay [6] (setting [9]) it was 94.2%; in assay [6] (setting [10]) it was 94.4%. Also, in assay [2], the Her2 level is 89% (inactive). The differential viability (reversal) in assay [6] (H69AR cells + 2 uM doxorubicin) was 0.2% (inactive). Besides, the inhibition is -2.76% (inactive) in assay [7] and -1.83% (inactive) in assay [8].

`C=CCN(C(=O)CNC(=O)c1ccco1)C(C(=O)NC1CCCCC1)c1ccccc1F` (stereo not given): the viability in assay [1] is 108%; in assay [3], 108% (inactive); in assay [4], 96.2% (inactive); in assay [5], 100% (inactive); in assay [6] (setting [9]), 93.5%; in assay [6] (setting [10]), 100%. For the same compound, in assay [2], the Her2 level was 108% (inactive). Further, in assay [6] (H69AR cells + 2 uM doxorubicin), the differential viability (reversal) is 6.92% (inactive). Moreover, the inhibition was -2.43% (inactive) in assay [7] and 1.27% (inactive) in assay [8].

For `CCc1ccc(NS(=O)(=O)c2cccs2)cc1`, the viability in assay [1] was 97.5%; in assay [3] it was 97.5% (inactive); in assay [4], 101% (inactive); in assay [5], 96% (inactive); in assay [6] (setting [9]) it was 94%; in assay [6] (setting [10]), 96%. Further, in assay [2], the Her2 level was 102% (inactive). In assay [6] (H69AR cells + 2 uM doxorubicin), the differential viability (reversal) was 2% (inactive). Also, the results for the inhibition in assay [7] and in assay [8] were -2.24% (inactive) and 1.48% (inactive), respectively.

Turning to `N#CCCCN1C(=O)C(O)(CC(=O)c2ccc3c(c2)OCCO3)c2ccccc21` (stereo not given), the viability is 100% in assay [1]; 100% (inactive) in assay [3]; 89.5% (inactive) in assay [4]; 85.3% (inactive) in assay [5]; 79.2% in assay [6] (setting [9]); 85.3% in assay [6] (setting [10]). Further, in assay [2], the Her2 level was 93.5% (inactive). Moreover, the differential viability (reversal) in assay [6] (H69AR cells + 2 uM doxorubicin) is 6.12% (inactive). In addition, the inhibition is -2.89% (inactive) in assay [7] and -9.03% (inactive) in assay [8].

In the case of `Cc1oc(-c2ccc(Cl)cc2)nc1CS(=O)CC(=O)NCCCN(C)C1CCCCC1` (stereo not given), the viability in assay [1] is 91.5%; in assay [3], 91.5% (inactive); in assay [4] it was 66.3% (inactive); in assay [5] it was 87.1% (inactive); in assay [6] (setting [9]) it was 76.3%; in assay [6] (setting [10]), 87.1%. For the same compound, the Her2 level in assay [2] is 101% (inactive). The differential viability (reversal) in assay [6] (H69AR cells + 2 uM doxorubicin) was 10.8% (inactive). In addition, the inhibition was -2.99% (inactive) in assay [7] and 5.56% (inactive) in assay [8].

As to `O=C1C(Cl)=C(N2CCOCC2)C(=O)N1CCc1ccccc1`, the viability is 104% in assay [1]; 104% (inactive) in assay [3]; 89.3% (inactive) in assay [4]; 71.3% (inactive) in assay [5]; 71.3% in assay [6] (setting [9]); 71.3% in assay [6] (setting [10]). Also, the Her2 level in assay [2] is 84% (inactive). For the same compound, the differential viability (reversal) in assay [6] (H69AR cells + 2 uM doxorubicin) was 0.02% (inactive). In addition, the values for the inhibition in assay [7] and in assay [8] were -6.27% (inactive) and -1.11% (inactive), respectively.

Consider `O=C(/C=N/O)NCc1ccncc1`, for which the viability is 100% in assay [1]; 100% (inactive) in assay [3]; 102% (inactive) in assay [4]; 108% (inactive) in assay [5]; 100% in assay [6] (setting [9]); 108% in assay [6] (setting [10]). The Her2 level in assay [2] was 94.5% (inactive). The differential viability (reversal) in assay [6] (H69AR cells + 2 uM doxorubicin) is 7.88% (inactive). Moreover, the inhibition is -1.43% (inactive) in assay [7] and -3.81% (inactive) in assay [8].

For `NC(=O)c1c(-c2ccccc2)oc2ccc(O)cc12`, the viability in assay [1] was 121%; in assay [3], 121% (inactive); in assay [4], 96.2% (inactive); in assay [5], 90.4% (inactive); in assay [6] (setting [9]), 77%; in assay [6] (setting [10]), 90.4%. Besides, in assay [2], the Her2 level is 88% (inactive). The differential viability (reversal) in assay [6] (H69AR cells + 2 uM doxorubicin) was 13.4% (inactive). Further, the inhibition is 1.18% (inactive) in assay [7] and -9.82% (inactive) in assay [8].

For `CCn1c(C)c(CCC(=O)O)c(=O)n2nc(-c3ccccc3OC)cc12`, the viability was 91% in assay [1]; 91% (inactive) in assay [3]; 100% (inactive) in assay [4]; 87.4% (inactive) in assay [5]; 88.6% in assay [6] (setting [9]); 87.4% in assay [6] (setting [10]). For the same compound, in assay [2], the Her2 level is 104% (inactive). For the same compound, the differential viability (reversal) in assay [6] (H69AR cells + 2 uM doxorubicin) is -1.22% (inactive). Further, the inhibition is -0.14% (inactive) in assay [7] and 23.6% (inactive) in assay [8].

Consider `Cc1nc2sc(C(c3ccc(Br)cc3)N3CC(C)OC(C)C3)c(O)n2n1` (stereo not given), for which the viability in assay [1] was 80%; in assay [3], 80% (inactive); in assay [4], 109% (inactive); in assay [5], 105% (inactive); in assay [6] (setting [9]), 90.2%; in assay [6] (setting [10]), 105%. Further, the Her2 level in assay [2] is 112% (inactive). Besides, the differential viability (reversal) in assay [6] (H69AR cells + 2 uM doxorubicin) is 15.2% (inactive). For the same compound, the inhibition in assay [7] is -2.21% (inactive); in assay [8], -3.44% (inactive).

Consider `COc1ccc(-n2ncc3c(=O)n(CC(=O)OCc4ccccc4)cnc32)cc1`, for which the viability in assay [1] is 83%; in assay [3] it was 83% (inactive); in assay [4], 99.1% (inactive); in assay [5] it was 97.8% (inactive); in assay [6] (setting [9]) it was 85.8%; in assay [6] (setting [10]), 97.8%. Besides, the Her2 level in assay [2] is 104% (inactive). The differential viability (reversal) in assay [6] (H69AR cells + 2 uM doxorubicin) is 12% (inactive). Moreover, the inhibition was 0% (inactive) in assay [7] and 0.5% (inactive) in assay [8].

As for `COCCOC(=O)/C=C1/NC(=O)CS1`, the viability in assay [1] is 96.5%; in assay [3], 96.5% (inactive); in assay [4], 106% (inactive); in assay [5], 93.8% (inactive); in assay [6] (setting [9]) it was 89.6%; in assay [6] (setting [10]), 93.8%. Besides, the Her2 level in assay [2] was 94.5% (inactive). In addition, the differential viability (reversal) in assay [6] (H69AR cells + 2 uM doxorubicin) is 4.28% (inactive). Further, the inhibition in assay [7] is -5.6% (inactive); in assay [8], 1.48% (inactive).

`CC(C)OCCCNC(=O)c1cc2c(s1)CS(=O)(=O)C2`: the viability in assay [1] is 99%; in assay [3], 99% (inactive); in assay [4], 90.3% (inactive); in assay [5] it was 94.6% (inactive); in assay [6] (setting [9]), 96.1%; in assay [6] (setting [10]), 94.6%. In addition, the Her2 level in assay [2] was 104% (inactive). Moreover, the differential viability (reversal) in assay [6] (H69AR cells + 2 uM doxorubicin) is -1.46% (inactive). In addition, the inhibition in assay [7] is 1.03% (inactive); in assay [8], -8.5% (inactive).

For `COc1ccc(Cl)cc1C(=O)n1nc(C)cc1C`, the viability in assay [1] was 104%; in assay [3] it was 104% (inactive); in assay [4], 93% (inactive); in assay [5], 94.6% (inactive); in assay [6] (setting [9]) it was 93%; in assay [6] (setting [10]), 94.6%. Moreover, in assay [2], the Her2 level was 112% (inactive). Also, the differential viability (reversal) in assay [6] (H69AR cells + 2 uM doxorubicin) is 1.56% (inactive). Besides, the inhibition in assay [7] is 2.43% (inactive); in assay [8], 9.17% (inactive).

`O=C(NCC1CCCO1)C1CCN(c2ccc(S(=O)(=O)N3CCCC3)cc2)CC1` (stereo not given): the viability in assay [1] is 115%; in assay [3], 115% (inactive); in assay [4] it was 99.2% (inactive); in assay [5] it was 80% (inactive); in assay [6] (setting [9]), 86%; in assay [6] (setting [10]), 80%. Also, in assay [2], the Her2 level is 112% (inactive). The differential viability (reversal) in assay [6] (H69AR cells + 2 uM doxorubicin) is -6.02% (inactive). In addition, the values for the inhibition in assay [7] and in assay [8] were -5.45% (inactive) and -1.5% (inactive), respectively.
